This experiment concerns the target Sonic hedgehog protein (Mus musculus, UniProt Q62226). In words: Inhibition of SHH in mouse Shh-Light2 cells after 48 hrs by Gli1 reporter gene assay in presence of SAG. A digest of the protocol:
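Shh-Light II cells co-treated with the Hh activator SAG and inhibitor for 48 h. Cells washed with PBS and lysed, then firefly and constitutive Renilla luminescence read by dual-luciferase assay. IC50 from firefly/Renilla RLU/s plotted against concentration, Hill-slope non-linear regression. Highest concentration 5000 nM. 2–4 independent experiments, each in technical triplicate.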
Regarding `CC1=C2C[C@H]3[C@@H](CC=C4C[C@@H](O)CC[C@@]43C)[C@@H]2CC[C@]12O[C@@H]1C[C@H](C)CN[C@H]1[C@H]2C`, the IC50 was 1310 nM. Consider `O=C(Nc1ccc(Cl)c(-c2nc3ccccc3[nH]2)c1)c1ccccc1` [N-(3-(1H-Benzo[d]imidazol-2-yl)-4-chlorophenyl)-benzamide], for which the IC50 turned out to be 163 nM. The same measure for `COc1ccc(C(=O)Nc2ccc(Cl)c(-c3nc4ccccc4[nH]3)c2)cc1` [N-(3-(1H-Benzo[d]imidazol-2-yl)-4-chlorophenyl)-4-methoxybenzamide]: 117 nM; for `N#Cc1ccc(C(=O)Nc2ccc(Cl)c(-c3nc4ccccc4[nH]3)c2)cc1` [N-(3-(1H-Benzo[d]imidazol-2-yl)-4-chlorophenyl)-4-cyanobenzamide]: 185 nM. The same measure for `COc1cc(C(=O)Nc2ccc(Cl)c(-c3nc4ccccc4[nH]3)c2)cc(OC)c1OC` [N-(3-(1H-Benzo[d]imidazol-2-yl)-4-chlorophenyl)-3,4,5-trimethoxybenzamide]: 79.8 nM; for `COc1ccccc1C(=O)Nc1ccc(Cl)c(-c2nc3ccccc3[nH]2)c1` [N-(3-(1H-Benzo[d]imidazol-2-yl)-4-chlorophenyl)-2-methoxybenzamide]: 876 nM; for `CN(C)c1ccc(C(=O)Nc2ccc(Cl)c(-c3nc4ccccc4[nH]3)c2)cc1` [N-(3-(1H-Benzo[d]imidazol-2-yl)-4-chlorophenyl)-4-(dimethylamino)benzamide]: 190 nM. The same measure for `O=C(Nc1ccc(Cl)c(-c2nc3ccccc3[nH]2)c1)c1ccc(F)cc1` [N-(3-(1H-Benzo[d]imidazol-2-yl)-4-chlorophenyl)-4-fluorobenzamide]: 251 nM; for `CCOc1cc(C(=O)Nc2cccc(-c3nc4ccccc4[nH]3)c2)cc(OCC)c1OCC` [N-(3-(1H-Benzo[d]imidazol-2-yl)phenyl)-3,4,5-triethoxybenzamide]: 1320 nM. As for `O=C(Nc1ccc(Cl)c(-c2nc3ccccc3[nH]2)c1)c1ccc(Cl)cc1` [N-(3-(1H-Benzo[d]imidazol-2-yl)-4-chlorophenyl)-4-chlorobenzamide], the IC50 amounted to 224 nM. The same measure for `CCOc1cc(C(=O)Nc2ccc(Cl)c(-c3nc4ccccc4[nH]3)c2)cc(OCC)c1OCC` [N-(3-(1H-Benzo[d]imidazol-2-yl)-4-chlorophenyl)-3,4,5-triethoxybenzamide]: 97.9 nM; for `O=C(Nc1ccc(Cl)c(-c2nc3ccccc3[nH]2)c1)c1cccc(C(F)(F)F)c1` [N-(3-(1H-Benzo[d]imidazol-2-yl)-4-chlorophenyl)-3-(trifluoromethyl)benzamide]: 119 nM.

The values are drawn from BindingDB's records for doi:10.1016/j.bmc.2009.06.008 (University of Leipzig, 2009).
